Experimental findings from publication PMC3667888 (Channels, 2013) are described below.

SMILES strings stand for the structures. Numbering of substitutions follows the chain as printed.

Type in all cases: cell-based
Assay [1] has as its target T1, Kv4.2 K318R mutant channels (co-injected with KChIP1b) (Rattus norvegicus, UniProt Q63881, K318R).
T1 sequence (Q63881 1-630 K318R): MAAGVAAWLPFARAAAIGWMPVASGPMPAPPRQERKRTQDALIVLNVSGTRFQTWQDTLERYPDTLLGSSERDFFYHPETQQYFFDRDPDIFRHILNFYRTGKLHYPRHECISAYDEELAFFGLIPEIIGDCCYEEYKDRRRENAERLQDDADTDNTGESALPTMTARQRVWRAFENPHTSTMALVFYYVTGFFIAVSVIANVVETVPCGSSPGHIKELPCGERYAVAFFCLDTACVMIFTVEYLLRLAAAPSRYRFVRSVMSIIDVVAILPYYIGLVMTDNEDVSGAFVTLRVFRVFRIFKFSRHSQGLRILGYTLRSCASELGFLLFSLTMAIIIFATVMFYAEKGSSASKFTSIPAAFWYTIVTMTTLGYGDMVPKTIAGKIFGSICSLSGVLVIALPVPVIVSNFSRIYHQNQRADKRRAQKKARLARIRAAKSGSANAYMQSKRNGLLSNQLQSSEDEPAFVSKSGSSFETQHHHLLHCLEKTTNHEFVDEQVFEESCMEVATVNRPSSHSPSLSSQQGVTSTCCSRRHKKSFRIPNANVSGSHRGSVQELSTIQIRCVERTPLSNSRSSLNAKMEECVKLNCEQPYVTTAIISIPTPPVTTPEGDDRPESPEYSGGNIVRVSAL
The experiment in a line: Two-electrode voltage clamp, K318R mutant Kv4.2/KChIP1b in Xenopus oocytes. Conditions: 10 µM AA, 10 min. The method, boiled down: (§1)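 Rat Kv4.2 (WT or QuikChange mutant) RNA co-injected equimolar with KChIP1b, 5–10 ng/oocyte, into Xenopus oocytes held 1–5 d at 17–19 °C. Two-electrode voltage clamp at room temperature in perfused Na/K methanesulfonate HEPES saline, pH 7.4–7.5, with P/−4 or P/−6 leak subtraction. Peak current at +40 mV (from −90 mV) after 10 min of 10 μM AA is expressed relative to pre-AA current. Mean ± SE, n = cells.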

For assay [2], the target named is T2, Kv4.2 V261F mutant channels (co-injected with KChIP1b) (Rattus norvegicus, UniProt Q63881, V261F).
T2 sequence (Q63881 1-630 V261F): T1 sequence (Q63881 1-630 K318R) with V261F, R318K
Kind of assay: Two-electrode voltage clamp, V261F mutant Kv4.2/KChIP1b in Xenopus oocytes. The method, boiled down: as §1
On the technique in general: In two-electrode clamp one electrode senses voltage and the other passes current.

Assay [3] addresses T3, Kv4.2 K318E mutant channels (co-injected with KChIP1b) (Rattus norvegicus, UniProt Q63881, K318E).
T3 sequence (Q63881 1-630 K318E): T1 sequence (Q63881 1-630 K318R) with R318E
Kind of assay: Two-electrode voltage clamp, K318E mutant Kv4.2/KChIP1b in Xenopus oocytes. Conditions: 10 µM AA. In a few lines: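 Xenopus oocytes co-expressing rat Kv4.2 (WT or mutant) with equimolar KChIP1b were recorded by two-electrode voltage clamp at room temperature. Peak conductance was calculated as G = I/(Vm − Vh), with Vh = −100 mV, and normalized to each cell's Gmax. It was plotted against step potential without and with 10 μM AA and fit to a first-order Boltzmann function to give V1/2 and slope.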

A word on the inhibition: it is the percentage by which the read-out fell short of the control. Regarding `CCCCC/C=C\C/C=C\C/C=C\C/C=C\CCCC(=O)O` [AA, arachidonic acid], the results for the “inhibition of peak K+ current by AA, effect of mutation” value in assay [1] and in assay [3] (10 min) were “preserved the strong inhibition by AA” and “did not impair the inhibition of current by AA”, respectively. Moreover, the “V1/2 of conductance-voltage curve with AA” value in assay [2] (10 µM AA, V261F) is on record as −17.1 mV; in assay [3] it was −25.2 mV. Further, the “slope factor (k) of Boltzmann fit with AA” value was found to be 10.9 in assay [2] (10 µM AA, V261F) and 7.1 in assay [3]. In assay [2] (read-out: inhibition of the peak K+ current), the inhibition at 10 µM came out at 18%. Besides, the “shift in V1/2 in the presence of AA” value in assay [3] is recorded as “+5 mV”.
